# Test results as given in ChEMBL document CHEMBL4038305, “Benzoxaborole Antimalarial Agents. Part 5. Lead Optimization of Novel Amide Pyrazinyloxy Benzoxaboroles and Identification of a Preclinical Candidate” (J Med Chem, 2017).
# Legend:
# Plasmodium berghei [1] = experiment: Antimalarial activity against Plasmodium berghei infected in Swiss Webster mouse assessed as mouse survival rate at 100 mg/kg administered once daily via oral gavage for 4 consecutive days beginning 1 hr after infection measured on day 7 post infection relative to control; assay type: functional
# Outline: (§1)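 Mice given an intraperitoneal injection of P. berghei-infected erythrocytes taken from a previously infected animal. Oral dosing once daily for 4 consecutive days, starting 1 h after infection. Vehicle: polyethylene glycol 300/propylene glycol/water (weight ratio 55/25/20). Percent survival recorded daily from day 4 to day 20. Chloroquine 30 mg/kg and vehicle-only groups served as controls.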
# Plasmodium berghei [2] = experiment: Antimalarial activity against Plasmodium berghei infected in Swiss Webster mouse assessed as mouse survival rate at 200 mg/kg administered once daily via oral gavage for 4 consecutive days beginning 1 hr after infection measured on day 8 post infection relative to control; assay type: functional
# Outline: (§2)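 P. berghei-infected erythrocytes taken from a previously infected mouse were injected intraperitoneally. Oral dosing, once daily for 4 consecutive days, began 1 h after infection, in polyethylene glycol 300/propylene glycol/water (55/25/20 by weight). Chloroquine at 30 mg/kg was the positive control, with a vehicle-only group. Percent survival was recorded daily from day 4 to day 20.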
# Plasmodium berghei [3] = experiment: Antimalarial activity against Plasmodium berghei infected in Swiss Webster mouse assessed as mouse survival rate at 200 mg/kg administered once daily via oral gavage for 4 consecutive days beginning 1 hr after infection measured on day 10 post infection relative to control; assay type: functional; outline: as §2
# Plasmodium berghei [4] = experiment: Antimalarial activity against Plasmodium berghei infected in Swiss Webster mouse assessed as mouse survival rate at 3 mg/kg administered once daily via oral gavage for 4 consecutive days beginning 1 hr after infection measured on day 7 post infection relative to control; assay type: functional; outline: as §2
# Plasmodium berghei [5] = experiment: Antimalarial activity against Plasmodium berghei infected in Swiss Webster mouse assessed as mouse survival rate at 100 mg/kg administered once daily via oral gavage for 4 consecutive days beginning 1 hr after infection measured on day 6 post infection relative to control; assay type: functional; outline: as §1
# Plasmodium berghei [6] = experiment: Antimalarial activity against Plasmodium berghei infected in Swiss Webster mouse assessed as mouse survival rate at 100 mg/kg administered once daily via oral gavage for 4 consecutive days beginning 1 hr after infection measured on day 8 post infection relative to control; assay type: functional; outline: as §1
# Plasmodium berghei [7] = experiment: Antimalarial activity against Plasmodium berghei infected in Swiss Webster mouse assessed as mouse survival rate at 3.7 mg/kg administered once daily via oral gavage for 4 consecutive days beginning 1 hr after infection measured on day 5 post infection relative to control; assay type: functional; outline: as §2
# Plasmodium berghei [8] = experiment: Antimalarial activity against Plasmodium berghei infected in Swiss Webster mouse assessed as mouse survival rate at 3 mg/kg administered once daily via oral gavage for 4 consecutive days beginning 1 hr after infection measured on day 6 post infection relative to control; assay type: functional; outline: as §2
# Plasmodium berghei [9] = experiment: Antimalarial activity against Plasmodium berghei infected in Swiss Webster mouse assessed as mouse survival rate at 33 mg/kg administered once daily via oral gavage for 4 consecutive days beginning 1 hr after infection measured on day 4 post infection relative to control; assay type: functional; outline: as §2
# Plasmodium berghei [10] = experiment: Antimalarial activity against Plasmodium berghei infected in Swiss Webster mouse assessed as mouse survival rate at 200 mg/kg administered once daily via oral gavage for 4 consecutive days beginning 1 hr after infection measured on day 7 post infection relative to control; assay type: functional; outline: as §2
# Plasmodium berghei [11] = experiment: Antimalarial activity against Plasmodium berghei infected in Swiss Webster mouse assessed as mouse survival rate at 33 mg/kg administered once daily via oral gavage for 4 consecutive days beginning 1 hr after infection measured on day 7 post infection relative to control; assay type: functional; outline: as §2
# Plasmodium berghei [12] = experiment: Antimalarial activity against Plasmodium berghei infected in Swiss Webster mouse assessed as mouse survival rate administered once daily via oral gavage for 4 consecutive days beginning 1 hr after infection measured on day 4 post infection; assay type: functional; outline: as §1
# Plasmodium berghei [13] = experiment: Antimalarial activity against Plasmodium berghei infected in Swiss Webster mouse assessed as mouse survival rate at 100 mg/kg administered once daily via oral gavage for 4 consecutive days beginning 1 hr after infection measured on day 4 post infection relative to control; assay type: functional; outline: as §1
# Plasmodium berghei [14] = experiment: Antimalarial activity against Plasmodium berghei infected in Swiss Webster mouse assessed as mouse survival rate at 11 mg/kg administered once daily via oral gavage for 4 consecutive days beginning 1 hr after infection measured on day 4 post infection relative to control; assay type: functional; outline: as §2
# Plasmodium berghei [15] = experiment: Antimalarial activity against Plasmodium berghei infected in Swiss Webster mouse assessed as mouse survival rate at 200 mg/kg administered once daily via oral gavage for 4 consecutive days beginning 1 hr after infection measured on day 9 post infection relative to control; assay type: functional; outline: as §2
# Plasmodium berghei [16] = experiment: Antimalarial activity against Plasmodium berghei infected in Swiss Webster mouse assessed as mouse survival rate at 100 mg/kg administered once daily via oral gavage for 4 consecutive days beginning 1 hr after infection measured on day 9 post infection relative to control; assay type: functional; outline: as §1
# Plasmodium berghei [17] = experiment: Antimalarial activity against Plasmodium berghei infected in Swiss Webster mouse assessed as mouse survival rate at 3 mg/kg administered once daily via oral gavage for 4 consecutive days beginning 1 hr after infection measured on day 5 post infection relative to control; assay type: functional; outline: as §2
# Plasmodium berghei [18] = experiment: Antimalarial activity against Plasmodium berghei infected in Swiss Webster mouse assessed as mouse survival rate at 200 mg/kg administered once daily via oral gavage for 4 consecutive days beginning 1 hr after infection measured on day 6 post infection relative to control; assay type: functional; outline: as §2
# Plasmodium falciparum [19] = experiment: Antimalarial activity against chloroquine-sensitive Plasmodium falciparum 3D7 infected in human erythrocytes assessed as reduction in [3H]-hypoxanthine incorporation preincubated for 24 hrs followed by [3H]-hypoxanthine addition measured after 24 hrs by scintillation counting method; assay type: functional, cell-based
# Outline: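 P. falciparum 3D7 cultures were exposed to the compound for 48 h, with atovaquone as the reference control. IC50 was taken from three replicates.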
# Plasmodium berghei [20] = experiment: Antimalarial activity against Plasmodium berghei infected in Swiss Webster mouse assessed as mouse survival rate at 200 mg/kg administered once daily via oral gavage for 4 consecutive days beginning 1 hr after infection measured on day 4 post infection relative to control; assay type: functional; outline: as §2
# Plasmodium berghei [21] = experiment: Antimalarial activity against Plasmodium berghei infected in Swiss Webster mouse assessed as mouse survival rate at 1 mg/kg administered once daily via oral gavage for 4 consecutive days beginning 1 hr after infection measured on day 6 post infection relative to control; assay type: functional; outline: as §1
# Plasmodium berghei [22] = experiment: Antimalarial activity against Plasmodium berghei infected in Swiss Webster mouse assessed as mouse survival rate at 33 mg/kg administered once daily via oral gavage for 4 consecutive days beginning 1 hr after infection measured on day 6 post infection relative to control; assay type: functional; outline: as §2
# Plasmodium falciparum [23] = experiment: Antimalarial activity against chloroquine-resistant Plasmodium falciparum W2 infected in human erythrocytes after 48 hrs by YOYO-1 dye based flow cytometric analysis; assay type: functional, cell-based; conditions: W2, 48 h
# Outline: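 P. falciparum W2 cultures were exposed to the compound for 48 h, with artemisinin and chloroquine as reference controls. IC50 was taken from two independent replicates.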
# Plasmodium berghei [24] = experiment: Antimalarial activity against Plasmodium berghei infected in Swiss Webster mouse assessed as mouse survival rate at 100 mg/kg administered once daily via oral gavage for 4 consecutive days beginning 1 hr after infection measured on day 5 post infection relative to control; assay type: functional; outline: as §1
# Plasmodium berghei [25] = experiment: Antimalarial activity against Plasmodium berghei infected in Swiss Webster mouse assessed as mouse survival rate at 11 mg/kg administered once daily via oral gavage for 4 consecutive days beginning 1 hr after infection measured on day 7 post infection relative to control; assay type: functional; outline: as §2
# Plasmodium berghei [26] = experiment: Antimalarial activity against Plasmodium berghei infected in Swiss Webster mouse assessed as mouse survival rate at 1 mg/kg administered once daily via oral gavage for 4 consecutive days beginning 1 hr after infection measured on day 7 post infection relative to control; assay type: functional; outline: as §1
# Plasmodium berghei [27] = experiment: Antimalarial activity against Plasmodium berghei infected in Swiss Webster mouse assessed as mouse survival rate at 1 mg/kg administered once daily via oral gavage for 4 consecutive days beginning 1 hr after infection measured on day 5 post infection relative to control; assay type: functional; outline: as §1
# Plasmodium berghei [28] = experiment: Antimalarial activity against Plasmodium berghei infected in Swiss Webster mouse assessed as mouse survival rate at 33 mg/kg administered once daily via oral gavage for 4 consecutive days beginning 1 hr after infection measured on day 5 post infection relative to control; assay type: functional; outline: as §2
# Plasmodium berghei [29] = experiment: Antimalarial activity against Plasmodium berghei infected in Swiss Webster mouse assessed as mouse survival rate at 3 mg/kg administered once daily via oral gavage for 4 consecutive days beginning 1 hr after infection measured on day 4 post infection relative to control; assay type: functional; outline: as §2
# Plasmodium berghei [30] = experiment: Antimalarial activity against Plasmodium berghei infected in Swiss Webster mouse assessed as mouse survival rate at 200 mg/kg administered once daily via oral gavage for 4 consecutive days beginning 1 hr after infection measured on day 5 post infection relative to control; assay type: functional; outline: as §2
# Plasmodium berghei [31] = experiment: Antimalarial activity against Plasmodium berghei infected in Swiss Webster mouse assessed as mouse survival rate at 11 mg/kg administered once daily via oral gavage for 4 consecutive days beginning 1 hr after infection measured on day 6 post infection relative to control; assay type: functional; outline: as §2
# Plasmodium berghei [32] = experiment: Antimalarial activity against Plasmodium berghei infected in Swiss Webster mouse assessed as mouse survival rate at 200 mg/kg administered once daily via oral gavage for 4 consecutive days beginning 1 hr after infection measured on day 11 post infection relative to control; assay type: functional; outline: as §2
# Plasmodium berghei [33] = experiment: Antimalarial activity against Plasmodium berghei infected in Swiss Webster mouse assessed as mouse survival rate at 1 mg/kg administered once daily via oral gavage for 4 consecutive days beginning 1 hr after infection measured on day 4 post infection relative to control; assay type: functional; outline: as §1
compound,measurement,setting,value
CC[C@H](CO)NC(=O)c1cnc(Oc2ccc3c(c2C)B(O)OC3)cn1,survival at 100 mg/kg,Plasmodium berghei [1],100%
same,survival at 200 mg/kg,Plasmodium berghei [2],100%
same,survival at 200 mg/kg,Plasmodium berghei [3],20%
same,survival at 3 mg/kg,Plasmodium berghei [4],0%
same,survival at 100 mg/kg,Plasmodium berghei [5],100%
same,survival at 100 mg/kg,Plasmodium berghei [6],80%
same,survival at 3.7 mg/kg,Plasmodium berghei [7],100%
same,survival at 3 mg/kg,Plasmodium berghei [8],100%
same,survival at 33 mg/kg,Plasmodium berghei [9],100%
same,survival at 200 mg/kg,Plasmodium berghei [10],100%
same,survival at 33 mg/kg,Plasmodium berghei [11],0%
same,ED90,Plasmodium berghei [12],43.3 mg/kg
same,survival at 100 mg/kg,Plasmodium berghei [13],100%
same,survival at 11 mg/kg,Plasmodium berghei [14],100%
same,survival at 200 mg/kg,Plasmodium berghei [15],60%
same,survival at 100 mg/kg,Plasmodium berghei [16],0%
same,survival at 3 mg/kg,Plasmodium berghei [17],100%
same,survival at 200 mg/kg,Plasmodium berghei [18],100%
same,IC50,Plasmodium falciparum [19],403 nM
same,survival at 200 mg/kg,Plasmodium berghei [20],100%
same,survival at 1 mg/kg,Plasmodium berghei [21],100%
same,survival at 33 mg/kg,Plasmodium berghei [22],100%
same,IC50,Plasmodium falciparum [23],136 nM
same,survival at 100 mg/kg,Plasmodium berghei [24],100%
same,survival at 11 mg/kg,Plasmodium berghei [25],0%
same,survival at 1 mg/kg,Plasmodium berghei [26],0%
same,survival at 1 mg/kg,Plasmodium berghei [27],100%
same,survival at 33 mg/kg,Plasmodium berghei [28],100%
same,survival at 3 mg/kg,Plasmodium berghei [29],100%
same,survival at 200 mg/kg,Plasmodium berghei [30],100%
same,survival at 11 mg/kg,Plasmodium berghei [31],100%
same,survival at 200 mg/kg,Plasmodium berghei [32],0%
same,survival at 1 mg/kg,Plasmodium berghei [33],100%
